Experimental data of several laboratories.
Compare with care: the assays were run in different laboratories.
Target: Ephrin type-B receptor 1 (EPHB1, Homo sapiens, UniProt P54762)
Sequence (P54762 18-984, as in one of the studies): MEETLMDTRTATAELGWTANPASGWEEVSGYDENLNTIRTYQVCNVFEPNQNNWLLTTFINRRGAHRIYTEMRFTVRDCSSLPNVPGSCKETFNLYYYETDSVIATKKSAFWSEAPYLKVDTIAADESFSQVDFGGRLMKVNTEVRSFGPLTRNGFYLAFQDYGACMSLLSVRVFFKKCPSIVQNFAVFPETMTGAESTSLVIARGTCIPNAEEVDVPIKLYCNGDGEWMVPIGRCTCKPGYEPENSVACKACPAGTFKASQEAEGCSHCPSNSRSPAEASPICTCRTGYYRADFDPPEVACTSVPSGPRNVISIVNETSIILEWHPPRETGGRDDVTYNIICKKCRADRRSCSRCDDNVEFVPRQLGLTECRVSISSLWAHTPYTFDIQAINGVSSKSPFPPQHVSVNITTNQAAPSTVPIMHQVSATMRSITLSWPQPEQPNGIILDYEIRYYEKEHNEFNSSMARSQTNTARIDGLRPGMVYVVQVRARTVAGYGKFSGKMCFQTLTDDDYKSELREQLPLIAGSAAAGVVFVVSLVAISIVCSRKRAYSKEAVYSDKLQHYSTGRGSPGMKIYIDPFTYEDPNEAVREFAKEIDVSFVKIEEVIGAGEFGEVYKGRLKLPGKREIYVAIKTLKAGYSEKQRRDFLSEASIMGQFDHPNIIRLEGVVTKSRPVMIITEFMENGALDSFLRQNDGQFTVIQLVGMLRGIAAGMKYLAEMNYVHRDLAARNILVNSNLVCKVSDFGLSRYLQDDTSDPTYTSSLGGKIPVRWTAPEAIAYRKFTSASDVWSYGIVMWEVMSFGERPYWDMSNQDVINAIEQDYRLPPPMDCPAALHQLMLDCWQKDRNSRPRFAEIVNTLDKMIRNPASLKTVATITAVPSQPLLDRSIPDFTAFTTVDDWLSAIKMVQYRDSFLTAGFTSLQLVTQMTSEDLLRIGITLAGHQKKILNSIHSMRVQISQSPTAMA

Structure (SMILES) | test | setting | remaining binding
CN(C)c1nccc(-c2cnn3ncccc23)n1 | binding | 1 µM | 100%
O=c1nc(-c2ccccn2)sc2ccccc12 | cell-free assay, competition with immobilised ligand | 1 µM | 88%
O=C(NCCCN1CCOCC1)c1ccc(Nc2nccc(-c3cc4ccccc4s3)n2)cc1 | binding, competition with immobilised ligand | 1 µM | 77%
COc1cnc(Nc2cccc(S(N)(=O)=O)c2)nc1N1CCN(c2ccccc2)C(=O)C1 | binding, competition with immobilised ligand | 1 µM | 100%
O=C(c1ccc(Nc2nccc(-c3cc4ccccc4s3)n2)cc1)N1CCC(N2CCCC2)CC1 | binding, competition with immobilised ligand | 1 µM | 47%
C[C@@H](c1ccc(-n2cnc3c(N)ncnc32)cc1)N1CCc2nn(C)c(Cc3ccccc3)c2C1=O | binding, competition with immobilised ligand | 0.1 µM | 70%
CC(C)(O)c1cncc(-c2nc3ccc(F)cc3n2C2CC2)c1 | cell-free assay, competition with immobilised ligand | 1 µM | 100%
C[C@H]1CCN(c2nccc(-c3cnn4ncccc34)n2)C1 | binding | 1 µM | 100%
Nc1cnc(N2CCc3cc(S(=O)(=O)Nc4c(F)cc(Cl)cc4F)cc(N4CCCC4=O)c32)nc1 | cell-free assay, competition with immobilised ligand | 1 µM | 92%
FC(F)(F)Oc1cccc(-c2cnc3ccc(-c4ccncc4)nn23)c1 | cell-free assay, competition with immobilised ligand | 5 µM | 82%
O=C(Nc1c[nH]nc1C(=O)NC1CCNCC1)c1cc(F)cc(F)c1 | binding, competition with immobilised ligand | 1 µM | 100%
Cc1cnn2ncc(-c3ccnc(N(C)C)n3)c2c1 | binding | 1 µM | 100%
c1ccc(N2CCN(Cc3nc4ccccc4[nH]3)CC2)nc1 | cell-free assay, competition with immobilised ligand | 1 µM | 100%
O=C(c1ccc(Nc2ncc(Cl)c(-c3cc4ccccc4s3)n2)cc1)N1CCC(N2CCCC2)CC1 | binding, competition with immobilised ligand | 1 µM | 33%
CNC(=O)[C@@H]1CC[C@@H](n2c(-c3ccc4cnccc4c3)nc3ccc(C(=O)NCc4cccc(C(N)=O)c4)cc32)C1 | binding, competition with immobilised ligand | 1 µM | 100%
CN(CCCC(F)(F)F)c1nccc(-c2cnn3ncccc23)n1 | binding | 1 µM | 91%
CN1CCN(c2cnc3c(C4CCN(C(=O)c5ccc(OC(F)(F)F)cc5N)CC4)ncnc3c2)CC1 | cell-free assay, competition with immobilised ligand | 1 µM | 100%
C=CC(=O)N1CCC(C(=O)NCC(=O)N2CCN(c3nc(-c4cnc(N)nc4C(F)F)nc(N4CCOCC4)n3)CC2)CC1 | binding, competition with immobilised ligand | 1 µM | 100%
N[C@@H]1CCN(c2nccc(-c3cnn4ncccc34)n2)C1 | binding | 1 µM | 96%
CNCc1ccccc1-c1csc([C@H](C)Nc2nc(C)nc3cc(OC)c(OC)cc23)c1 | cell-free assay, competition with immobilised ligand | 1 µM | 100%
Nc1ncc2c(n1)-c1c([nH]c3ccc(C#CC4CC4)cc13)CCCC2 | binding, competition with immobilised ligand | 1 µM | 92%
